Laboratory results taken from ChEMBL document CHEMBL1122831, “Synthesis and structure-activity relationships of novel arylfluoroquinolone antibacterial agents” (1985).
≈ marks a conversion by molar mass, not a printed value.

Key:
Type in all cases: functional
Streptococcus pyogenes = assay: Minimum inhibition concentration in vitro determined against Streptococcus pyogenes 930
Procedure, shortened: (§1)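 Agar dilution on brain-heart infusion (BHI) agar with twofold dilutions from a 2000 µg/mL stock, giving final test concentrations of 200-0.005 µg/mL. Organisms were grown overnight in BHI broth at 36 °C, and about 10⁴ organisms were inoculated per plate. Plates were incubated 18 h at 36 °C. MIC was the lowest concentration with no visible growth.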

Staphylococcus aureus [1] = assay: Minimum inhibition concentration in vitro determined against Staphylococcus aureus CMX 686B; procedure, shortened: as §1
Acinetobacter = assay: Minimum inhibition concentration in vitro determined against Acinetobacter sp CMX669; procedure, shortened: as §1
[2] = tested on: Staphylococcus epidermidis; assay: Minimum inhibition concentration in vitro determined against Staphylococcus epidermidis 3519; procedure, shortened: as §1
Escherichia coli [3] = assay: Minimum inhibition concentration in vitro determined against Escherichia coli juhl; procedure, shortened: as §1
Pseudomonas aeruginosa [4] = assay: Minimum inhibition concentration in vitro determined against Pseudomona aeruginosa 5007; procedure, shortened: as §1
Staphylococcus aureus [5] = assay: Minimum inhibition concentration in vitro determined against Staphylococcus aureus ATCC 6538P; procedure, shortened: as §1
Pseudomonas aeruginosa [6] = assay: Minimum inhibition concentration in vitro determined against Pseudomona aeruginosa K799/WT; procedure, shortened: as §1
Enterococcus faecium [7] = assay: 0 Minimum inhibition concentration was determined against Streptococcus faecium ATCC 8043 (in vitro); procedure, shortened: as §1
Klebsiella pneumoniae = assay: Minimum inhibition concentration in vitro determined against Klebsiella pneumoniae 8045; procedure, shortened: as §1
Klebsiella aerogenes = assay: Minimum inhibition concentration in vitro determined against Enterobacteri aerogenes ATCC 13048; procedure, shortened: as §1
Enterococcus faecium [8] = assay: Minimum inhibition concentration in vitro determined against Streptococcus faecium ATCC 8043; procedure, shortened: as §1
Escherichia coli [9] = assay: Compound was evaluated for inhibitory activity against Escherichia coli Juhl (in vivo); conditions: in the assay text read “in vitro” for “in vivo”
Mus musculus [10] = assay: In vivo inhibitory activity against Escherichia coli Juhl after peroral administration in mice; conditions: po
Procedure, shortened: (§2)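 Female CF-1 mice (~20 g) were infected ip with 0.5 mL of an 18-h BHI culture of E. coli Juhl in 5% hog gastric mucin at 100× LD50. The LD50 had been set beforehand by 10-fold dilutions and Reed-Muench. Compound in water or dilute NaOH was given sc or po, split equally at 1 and 5 h post-infection. Groups of 10 mice got ≥3 doses, with 10 untreated controls. ED50 was calculated from day-6 cumulative mortality by trimmed Logit.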

Mus musculus [11] = assay: In vivio inhibitory activity against Escherichia coli Juhl after subcutaneous administration in mice; conditions: sc; procedure, shortened: as §2
Mus musculus [12] = assay: In vivo inhibitory activity of teh compound against Escherichia coli Juhl after peroral administration in mice; conditions: po; procedure, shortened: as §2
[13] = Escherichia coli, read-out: MIC

SMILES	MIC (Streptococcus pyogenes) [µg/mL]	MIC (Staphylococcus aureus [1]) [µg/mL]	MIC (Acinetobacter) [µg/mL]	MIC [2] [µg/mL]	MIC (Escherichia coli [3]; [13]) [µg/mL]	MIC (Pseudomonas aeruginosa [4]) [µg/mL]	MIC (Staphylococcus aureus [5]) [µg/mL]	MIC (Pseudomonas aeruginosa [6]) [µg/mL]	MIC (Enterococcus faecium [7]) [µg/mL]	MIC (Klebsiella pneumoniae) [µg/mL]	MIC (Klebsiella aerogenes) [µg/mL]	MIC (Enterococcus faecium [8]) [µg/mL]	MIC (Escherichia coli [9]) [µg/mL]	ED50 (Mus musculus [10]) [mg/kg]	ED50 (Mus musculus [11]) [mg/kg]	MIC (Escherichia coli [3]) [µg/mL]	ED50 (Mus musculus [12]) [mg/kg]
CN1CCN(c2cc3c(cc2F)c(=O)c(C(=O)O)cn3-c2ccc3c(c2)OCO3)CC1	12.5 (≈ 29.4 µM)	0.78 (≈ 1.83 µM)	0.78 (≈ 1.83 µM)	1.56 (≈ 3.67 µM)	0.78 (≈ 1.83 µM)	6.2 (≈ 14.6 µM)	0.78 (≈ 1.83 µM)	6.2 (≈ 14.6 µM)	50 (≈ 118 µM)	0.2 (≈ 0.47 µM)	0.78 (≈ 1.83 µM)						
O=C(O)c1cn(-c2ccc(F)cc2)c2cc(N3CCC(O)C3)c(F)cc2c1=O (stereo unspecified)	1.56 (≈ 4.04 µM)	< 0.1	0.39 (≈ 1.01 µM)	0.2 (≈ 0.518 µM)	0.2 (≈ 0.518 µM)	3.1 (≈ 8.02 µM)	< 0.1	3.1 (≈ 8.02 µM)		0.2 (≈ 0.518 µM)	0.78 (≈ 2.02 µM)	1.56 (≈ 4.04 µM)					
Cc1ccccc1-n1cc(C(=O)O)c(=O)c2cc(F)c(N3CCN(C)CC3)cc21	50 (≈ 126 µM)	3.1 (≈ 7.84 µM)	1.56 (≈ 3.95 µM)	3.1 (≈ 7.84 µM)	1.56 (≈ 3.95 µM)	25 (≈ 63.2 µM)	3.1 (≈ 7.84 µM)	12.5 (≈ 31.6 µM)		1.56 (≈ 3.95 µM)	3.1 (≈ 7.84 µM)	50 (≈ 126 µM)					
CC(C)N(C)c1cc2c(cc1F)c(=O)c(C(=O)O)cn2-c1ccc(F)cc1	12.5 (≈ 33.6 µM)	0.78 (≈ 2.09 µM)	12.5 (≈ 33.6 µM)	1.56 (≈ 4.19 µM)	6.2 (≈ 16.7 µM)	100 (≈ 269 µM)	0.78 (≈ 2.09 µM)	50 (≈ 134 µM)		3.1 (≈ 8.33 µM)	6.2 (≈ 16.7 µM)	12.5 (≈ 33.6 µM)					
CN1CCN(c2cc3c(cc2F)c(=O)c(C(=O)O)cn3-c2ccc(F)cc2)CC1 [DIFLOXACIN]	1.56 (≈ 3.91 µM)	0.2 (≈ 0.501 µM)	0.2 (≈ 0.501 µM)	0.39 (≈ 0.976 µM)	0.2 (≈ 0.501 µM)	1.56 (≈ 3.91 µM)	0.2 (≈ 0.501 µM)	1.56 (≈ 3.91 µM)		0.1 (≈ 0.25 µM)	0.78 (≈ 1.95 µM)	1.56 (≈ 3.91 µM)	0.2 (≈ 0.501 µM)	3.1	1.6		
CCn1cc(C(=O)O)c(=O)c2cc(F)c(N3CCNCC3)cc21 [NORFLOXACIN]	3.1 (≈ 9.71 µM)	0.78 (≈ 2.44 µM)	6.2 (≈ 19.4 µM)	1.56 (≈ 4.89 µM)	0.1 (≈ 0.313 µM)	0.39 (≈ 1.22 µM)	0.78 (≈ 2.44 µM)	0.39 (≈ 1.22 µM)		0.1 (≈ 0.313 µM)	0.2 (≈ 0.626 µM)	0.78 (≈ 2.44 µM)		15.1	0.6	0.1 (≈ 0.313 µM)	
O=C(O)c1cn(-c2ccc(F)cc2)c2cc(N3CCNCC3)c(F)cc2c1=O [SARAFLOXACIN]	0.78 (≈ 2.02 µM)	0.2 (≈ 0.519 µM)	0.2 (≈ 0.519 µM)	0.39 (≈ 1.01 µM)	0.05 (≈ 0.13 µM)	0.39 (≈ 1.01 µM)	0.2 (≈ 0.519 µM)	0.39 (≈ 1.01 µM)		0.02 (≈ 0.0519 µM)	0.2 (≈ 0.519 µM)	1.56 (≈ 4.05 µM)	0.05 (≈ 0.13 µM)		0.6		4.3
